From ChEMBL document CHEMBL1136978, “Aryl urea derivatives of spiropiperidines as NPY Y5 receptor antagonists” (Bioorg Med Chem Lett, 2009)

How the values were obtained:
Type in all cases: ADME, organism-based
[1] = Oral bioavailability in rat at 3 mg/kg, iv and 10 mg/kg, po; settings: in vivo
[2] = tested on: Brain; assay: Drug level in rat brain at 10 mg/kg, po after 2 hrs measured per gram of tissue; design: dose 10 mg/kg, route oral; settings: in vivo
Outline: (§1)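 Single oral dose of 10 mg/kg to rats (n = 3). Plasma (µM), brain (nmol/g tissue) and CSF (µM) levels taken at 2 h post-dose.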

[3] = Plasma concentration in rat at 10 mg/kg, po after 2 hrs; design: dose 10 mg/kg, route oral; outline: as §1
[4] = Drug level in rat cerebrospinal fluid at 10 mg/kg, po after 2 hrs; design: dose 10 mg/kg, route oral; settings: read-out: Drug uptake; outline: as §1

Row | Structure (SMILES) | bioavailability [1] [%] | Drug uptake [2] [nmol/g] | concentration at 2 h [3] [nM] | concentration at 2 h [4] [nM]
1 | O=C1NC2(CCN(C(=O)Nc3cnc(-c4ccccc4)cn3)CC2)c2ccccc21 | 8 | 0.029 | 360 | –
2 | O=C1OC2(CCN(C(=O)Nc3cnc(-c4ccccc4)cn3)CC2)c2ccccc21 | 49 | 2.92 | 2980 | 100
3 | O=C1Cc2ccccc2C2(CCN(C(=O)Nc3cnc(-c4ccccc4)cn3)CC2)N1 | 3 | – | – | –

Second part, the compound after the results:

Row | bioavailability [1] [%] | Drug uptake [2] [nmol/g] | concentration at 2 h [3] [nM] | concentration at 2 h [4] [nM] | Structure (SMILES)
4 | – | 0.26 | 3860 | 130 | O=C1OC2(CCN(C(=O)Nc3ncc(-c4ccccc4)cn3)CC2)c2ccccc21
5 | – | 1.09 | 1420 | < 10 | O=C1OC2(CCN(C(=O)Nc3cc(-c4ccc(Cl)cc4)no3)CC2)c2ccccc21
